Measured values published in ChEMBL document CHEMBL1154114, “7-((4-Substituted)piperazin-1-yl) derivatives of ciprofloxacin: synthesis and in vitro biological evaluation as potential antitumor agents” (Bioorg Med Chem, 2009).

Experiments:
HT-29 [1] = test: Inhibition of human HT-29 cell proliferation; type: functional, cell-based
[2] = target: DNA topoisomerase 2-alpha (Homo sapiens) (UniProt P11388); test: Inhibition of human topoisomerase 2 assessed as conversion of catenated to decatenated form of kDNA
[3] = target: DNA topoisomerase 2-alpha (Homo sapiens) (UniProt P11388); test: Inhibition of human topoisomerase 2-mediated DNA unwinding activity
NCI-H226 = test: Inhibition of human NCI-H226 cell proliferation; type: functional, cell-based
[4] = Inhibition of human MDA231 cell proliferation; type: functional, cell-based; conditions: MDA-MB-231
PC-3 [5] = test: Antitumor activity against human PC3 cells after 5 days by MTT assay; type: functional, cell-based; conditions: PC-3, 120 h
Procedure, shortened: (§1)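 Five human cancer lines (prostate PC-3, glioblastoma U373-MG, colorectal LoVo, NSCLC A549, breast MCF-7) plated at 10⁴ to 3×10⁴ cells/mL depending on cell type, allowed 24 h to attach, then cultured 120 h with or without drug at nine concentrations. MTT reduction to formazan read at 570 nm (reference 630 nm).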

MCF7 [6] = test: Ratio of ciprofloxacin IC50 to compound IC50 for human MCF7 cells; type: functional
[7] = Toxicity in ip dosed B6D2F1 mouse assessed as maximum tolerated dose after 28 days; type: organism-based; conditions: in vivo
Procedure, shortened: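 Healthy mice, three per group, each given a single ip dose and observed for up to 28 days. The MTD index is the highest single dose given without causing any deaths in the group.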

A549 [8] = test: Ratio of ciprofloxacin IC50 to compound IC50 for human A549 cells; type: functional
LoVo [9] = test: Ratio of ciprofloxacin IC50 to compound IC50 for human LoVo cells; type: functional
[10] = Stability in phosphate buffer of pH 7.4 after 6 days; type: physicochemical; conditions: read-out: Stability
Procedure, shortened: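 Compound dissolved at 1 mM in DMSO, diluted with phosphate buffer pH 7.4 to 1 mL, incubated sealed at 37 °C for 6 days. A t0 aliquot was held at 4 °C. HPLC with 280 nm detection and duplicate injections, with expected degradation products as references. Stability is taken as compound peak area over (compound + degradation product) peak area.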

MCF7 [11] = test: Antitumor activity against human MCF7 cells after 5 days by MTT assay; type: functional, cell-based; conditions: MCF7, 120 h; procedure, shortened: as §1
LoVo [12] = test: Antitumor activity against human LoVo cells after 5 days by MTT assay; type: functional, cell-based; conditions: 120 h; procedure, shortened: as §1
U373 MG = test: Ratio of ciprofloxacin IC50 to compound IC50 for human U373MG cells; type: functional, U-373MG ATCC
PC-3 [13] = test: Ratio of ciprofloxacin IC50 to compound IC50 for human PC3 cells; type: functional
[14] = Antitumor activity against human U373MG cells after 5 days by MTT assay; type: functional, cell-based, U-373MG ATCC; conditions: U373 MG, 120 h; procedure, shortened: as §1
A549 [15] = test: Antitumor activity against human A549 cells after 5 days by MTT assay; type: functional, cell-based; conditions: A549, 120 h; procedure, shortened: as §1
NCI-H460 [16] = test: Inhibition of human NCI-H460 cell proliferation by sulphorodhamine B assay; type: functional, cell-based
HeLa [17] = test: Inhibition of human HeLa cell proliferation assessed as bromodeoxyuridine incorporation during DNA synthesis after 48 hrs by ELISA; type: functional, cell-based
MG-63 = test: Inhibition of human MG63 cell proliferation assessed as bromodeoxyuridine incorporation during DNA synthesis after 48 hrs by ELISA; type: functional, cell-based; conditions: MG-63, 48 h
MCF7 [18] = test: Inhibition of human MCF7 cell proliferation after 5 days by MTT assay; type: functional, cell-based; conditions: MCF7, 120 h; procedure, shortened: as §1
NCI-H460 [19] = test: Induction of apoptosis in human NCI-H460 cells at 120 uM by sulphorodhamine B assay; type: functional
A-431 = test: Inhibition of human A431 cell proliferation by MTT assay; type: functional, cell-based
KB = test: Inhibition of human KB cell proliferation by MTT assay; type: functional, cell-based
EJ = test: Inhibition of human EJ cell proliferation by MTT assay; type: functional, cell-based
HeLa [20] = test: Inhibition of human HeLa cell proliferation; type: functional, cell-based
SW480 = test: Inhibition of human SW480 cell proliferation by MTT assay; type: functional, cell-based
[21] = Inhibition of mouse NIH/3T3 cell proliferation by MTT assay; type: cell-based; conditions: NIH3T3
K562 = test: Inhibition of human K562 cell proliferation by sulphorodhamine B assay; type: functional, cell-based
SK-MEL = test: Inhibition of human SK-MEL cell proliferation by MTT assay; type: functional, cell-based
V79 = test: Inhibition of chinese hamster V79 cell proliferation assessed as bromodeoxyuridine incorporation during DNA synthesis after 48 hrs by ELISA; conditions: Cricetulus griseus, V79, 48 h
[22] = target: DNA topoisomerase 2-alpha (Homo sapiens) (UniProt P11388); test: Inhibition of topoisomerase 2-mediated DNA relaxation activity in human HeLa cells by Oomori method; type: cell-based
MC3T3-E1 = test: Inhibition of mouse MC3T3-E1 cell proliferation after 48 to 72 hrs; type: functional, cell-based
MCF7 [23] = test: Inhibition of human MCF7 cell proliferation by MTT assay; type: functional, cell-based
MCF7 [24] = test: Inhibition of human MCF7 cell proliferation; type: functional, cell-based
G-quadruplex DNA = test: Interaction with G-quadruplex DNA assessed by polymerase stop assay
[25] = Inhibition of human RPMI8226/S cell proliferation; type: functional, cell-based
B16 = test: Inhibition of mouse B16 cell proliferation; type: functional, cell-based
DU-145 = test: Inhibition of human DU145 cell proliferation; type: functional, cell-based
HCT-8 = test: Antitumor activity against human HCT8 cells after 3 days by MTT assay; type: functional, cell-based; conditions: HCT-8, 72 h
[26] = Inhibition of human […] cell proliferation; type: functional, cell-based
P388 = test: Inhibition of mouse P388 cell proliferation; type: functional, cell-based
A549 [27] = test: Antitumor activity against human A549 cells after 3 days by MTT assay; type: functional, cell-based; conditions: A549, 72 h
HT-29 [28] = test: Antitumor activity against human HT-29 cells after 3 days by MTT assay; type: functional, cell-based; conditions: HT-29, 72 h
MCF7 [29] = test: Antitumor activity against human MCF7 cells after 3 days by MTT assay; type: functional, cell-based; conditions: MCF7, 72 h

DNA topoisomerase 2-alpha (Homo sapiens), sequence (P11388 whole entry): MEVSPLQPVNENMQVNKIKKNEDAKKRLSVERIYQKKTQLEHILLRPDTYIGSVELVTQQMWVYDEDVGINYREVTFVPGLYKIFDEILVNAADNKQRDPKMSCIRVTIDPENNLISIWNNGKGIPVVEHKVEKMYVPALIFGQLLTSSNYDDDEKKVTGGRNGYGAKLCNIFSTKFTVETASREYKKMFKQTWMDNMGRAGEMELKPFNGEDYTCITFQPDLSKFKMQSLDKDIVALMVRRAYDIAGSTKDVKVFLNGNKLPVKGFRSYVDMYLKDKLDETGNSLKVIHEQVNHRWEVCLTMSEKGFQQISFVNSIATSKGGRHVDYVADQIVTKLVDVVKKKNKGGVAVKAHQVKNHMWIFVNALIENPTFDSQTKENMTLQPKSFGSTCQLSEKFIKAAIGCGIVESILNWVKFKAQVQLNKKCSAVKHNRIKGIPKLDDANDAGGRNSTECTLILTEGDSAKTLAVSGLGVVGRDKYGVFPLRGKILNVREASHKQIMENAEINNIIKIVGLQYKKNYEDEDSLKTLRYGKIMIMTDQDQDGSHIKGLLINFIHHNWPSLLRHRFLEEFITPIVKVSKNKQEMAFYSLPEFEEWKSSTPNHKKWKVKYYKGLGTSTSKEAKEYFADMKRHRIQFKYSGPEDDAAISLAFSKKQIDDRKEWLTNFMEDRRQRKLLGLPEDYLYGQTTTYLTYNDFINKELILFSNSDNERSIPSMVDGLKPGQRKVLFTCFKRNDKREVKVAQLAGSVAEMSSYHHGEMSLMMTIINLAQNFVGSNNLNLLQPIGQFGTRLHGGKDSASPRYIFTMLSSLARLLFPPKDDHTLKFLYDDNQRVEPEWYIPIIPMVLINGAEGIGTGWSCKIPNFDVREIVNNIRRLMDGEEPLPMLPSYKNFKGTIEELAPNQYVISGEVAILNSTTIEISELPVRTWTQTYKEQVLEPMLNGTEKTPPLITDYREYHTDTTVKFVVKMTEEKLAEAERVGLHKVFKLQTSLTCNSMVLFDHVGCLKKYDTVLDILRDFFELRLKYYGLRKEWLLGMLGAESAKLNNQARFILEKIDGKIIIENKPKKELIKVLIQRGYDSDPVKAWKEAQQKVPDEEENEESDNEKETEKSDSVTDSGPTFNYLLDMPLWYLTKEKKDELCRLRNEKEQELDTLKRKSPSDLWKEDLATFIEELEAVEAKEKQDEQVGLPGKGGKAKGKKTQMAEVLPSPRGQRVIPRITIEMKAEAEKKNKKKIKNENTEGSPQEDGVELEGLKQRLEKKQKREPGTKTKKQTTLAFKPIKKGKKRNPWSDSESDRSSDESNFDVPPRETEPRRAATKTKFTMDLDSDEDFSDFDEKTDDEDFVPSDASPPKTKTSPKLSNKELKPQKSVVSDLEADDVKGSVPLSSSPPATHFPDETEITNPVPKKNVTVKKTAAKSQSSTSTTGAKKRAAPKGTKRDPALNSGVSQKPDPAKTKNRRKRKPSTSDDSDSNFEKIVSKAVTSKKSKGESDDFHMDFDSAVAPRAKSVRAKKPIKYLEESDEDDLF

In the case of `N[C@@H]1CCN(c2c(F)cc3c(=O)c(C(=O)O)cn4c3c2Oc2c-4ccc3ccccc23)C1`, the IC50 (HT-29 [1]) is reported as 0.03 µM, the Activity [2] is reported as 0.2 µM and the Activity [3] is reported as 3 µM. For the same compound, the IC50 (NCI-H226) was 0.01 µM and the IC50 [4] was 0.005 µM.

With `O=C(O)c1cn(C2CC2)c2cc(N3CCN(C(=O)CCl)CC3)c(F)cc2c1=O` the IC50 (PC-3 [5]) was 8 µM, the “Ratio IC50” value (MCF7 [6]) was 5 and the MTD at 672 h [7] was > 80 mg/kg. The “Ratio IC50” value (A549 [8]) was 5, the “Ratio IC50” value (LoVo [9]) was 5 and the remaining at 144 h [10] was > 99%. For the same compound, the IC50 (MCF7 [11]) was 23 µM, the IC50 (LoVo [12]) was 17 µM and the “Ratio IC50” value (U373 MG) was 5. For the same compound, the “Ratio IC50” value (PC-3 [13]) was 5, the IC50 [14] was 4 µM and the IC50 (A549 [15]) was 10 µM.

In the case of `O=C(O)c1cn(C2CC2)c2cc(N3CCNCC3)c(F)cc2c1=O` [CIPROFLOXACIN], the IC50 (NCI-H460 [16]) is reported as 60 µM, the IC50 (PC-3 [5]) is reported as 143 µM and the IC50 (HeLa [17]) is reported as 800 µM. The MTD at 672 h [7] was > 80 mg/kg, the IC50 (MG-63) was 480 µM and the IC50 (MCF7 [18]) was 76 µM. It also gave an Activity (NCI-H460 [19]) of 35%, an IC50 (A-431) of 135 µM and an IC50 (KB) of 160 µM. The IC50 (EJ) was 202 µM, the IC50 (MCF7 [11]) was 476 µM and the IC50 (HeLa [20]) was 270 µM. The IC50 (SW480) was 128 µM, the IC50 (LoVo [12]) was 89 µM and the IC50 [21] was > 1000 µM. The IC50 (K562) was > 150 µM, the IC50 (SK-MEL) was 196 µM and the IC50 (V79) was > 1000 µM. The IC50 [14] was 96 µM, the IC50 (A549 [15]) was 280 µM and the Activity [22] was 104 µM. For the same compound, the IC50 (MC3T3-E1) was 120 µM and the IC50 (MCF7 [23]) was 199 µM.

Compound `N[C@H]1CCN(c2c(F)cc3c(=O)c(C(=O)O)cn4c3c2Oc2c-4ccc3c2ccc2ccccc23)C1` has an IC50 (MCF7 [24]) of 1 µM, an IC50 (G-quadruplex DNA) of 0.7 µM and an IC50 [25] of 0.7 µM.

Compound `N[C@H]1CCN(c2c(F)cc3c(=O)c(C(=O)O)cn4c3c2Oc2c-4ccc3ccccc23)C1` has an IC50 (HT-29 [1]) of 0.05 µM, an Activity [2] of 0.5 µM and an IC50 (B16) of 0.2 µM. For the same compound, the Activity [3] was 10 µM, the IC50 (NCI-H226) was 0.03 µM and the IC50 [4] was 0.08 µM. The IC50 (DU-145) was 0.06 µM.

`NC1CCN(c2c(F)cc3c(=O)c(C(=O)O)cn4c3c2Oc2ccccc2-4)C1` (configuration not stated) showed an IC50 (HT-29 [1]) of 0.2 µM, an IC50 (HCT-8) of 0.3 µM and an IC50 [26] of 0.7 µM. It also gave an Activity [2] of 0.5 µM, an IC50 (MCF7 [24]) of 0.7 µM and an Activity [3] of 50 µM. For the same compound, the IC50 (P388) was 0.05 µM, the IC50 (A549 [27]) was 1.3 µM and the IC50 (HT-29 [28]) was 0.5 µM. For the same compound, the IC50 [25] was 0.3 µM, the IC50 (DU-145) was 0.2 µM and the IC50 (MCF7 [29]) was 0.8 µM.

For `CC(C)(C)OC(=O)N1CCN(c2cc3c(cc2F)c(=O)c(C(=O)O)cn3C2CC2)CC1`, the IC50 (PC-3 [5]) was 26 µM, the “Ratio IC50” value (MCF7 [6]) was 2 and the MTD at 672 h [7] was > 80 mg/kg. For the same compound, the “Ratio IC50” value (A549 [8]) was 2, the “Ratio IC50” value (LoVo [9]) was 2 and the remaining at 144 h [10] was > 99%. For the same compound, the IC50 (MCF7 [11]) was 13 µM, the IC50 (LoVo [12]) was 40 µM and the “Ratio IC50” value (U373 MG) was 2. For the same compound, the “Ratio IC50” value (PC-3 [13]) was 2, the IC50 [14] was 35 µM and the IC50 (A549 [15]) was 18 µM.

`N[C@@H]1CCN(c2c(F)cc3c(=O)c(C(=O)O)cn4c3c2Oc2c-4ccc3c2ccc2ccccc23)C1` gave an IC50 (MCF7 [24]) of 0.5 µM, an IC50 (G-quadruplex DNA) of 0.06 µM and an IC50 [25] of 0.3 µM.
